Measured values from ChEMBL document CHEMBL5149972, “Novel Antimalarial Tetrazoles and Amides Active against the Hemoglobin Degradation Pathway in Plasmodium falciparum” (J Med Chem, 2021).
Converted amounts (≈) assume the structure as drawn. The source made the active and inactive calls. The rule behind the calls is not given here.

Assays:
[1] = test system: Plasmodium falciparum; assay: Antiplasmodial activity against asexual blood stage Plasmodium falciparum 3D7 infected in human RBC assessed as parasite growth inhibition incubated for 72 hrs by SYBR Green dye based fluorescence assay; assay type: functional, organism-based
How it was run: (§1)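 Blood-stage cultures at 2% hematocrit, human O+ RBCs, RPMI 1640 + 25 mM HEPES, 0.5% Albumax-I, 23 mM bicarbonate, 92 μM hypoxanthine. Start at 0.5% parasitemia; 72 h at 37°C, 5% CO₂; freeze-thaw, then SYBR Green in saponin/Triton lysis buffer, 4 h RT dark; fluorescence ex 485/em 535 nm. 10-point curves, technical duplicates or triplicates, final 0.5% DMSO; four-parameter fit gives EC₅₀; mean ± std dev of biological replicates.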

[2] = test system: HepG2; assay: (§2) Cytotoxicity against human HepG2 cells assessed as reduction in cell viability incubated for 72 hrs by CellTiter-Glo assay; assay type: toxicity, cell-based; details: hepg2, 72 h
[3] = test system: Plasmodium falciparum; assay: Antiplasmodial activity against drug resistant Plasmodium falciparum Dd2 infected in human RBC assessed as parasite growth inhibition incubated for 72 hrs by SYBR Green dye based fluorescence assay; assay type: functional, organism-based; how it was run: as §1
[4] = Metabolic stability in human liver microsomes assessed as intrinsic clearance per mg of protein at 1 uM incubated for 60 mins presence of NADPH regenerating buffer system by LC-MS analysis; assay type: ADME, Microsome; details: 1 h
[5] = Kinetic solubility of compound in PBS at pH 2 by HPLC analysis; assay type: physicochemical; details: read-out: Kinetic_solubility
[6] = Kinetic solubility of compound in PBS at pH 6.5 by HPLC analysis; assay type: physicochemical; details: read-out: Kinetic_solubility
[7] = test system: Hemozoin; assay: Inhibition of Beta-hematin assessed as bis-pyridyl-Fe(III)PPIX complex formation incubated for 5 hrs by NP40 detergent-mediated colorimetric assay
[8] = as §2; assay type: toxicity, cell-based; details: HepG2 cells
[9] = test system: Plasmodium falciparum; assay: Antiplasmodial activity against Plasmodium falciparum NF54 expressing transgenic luciferase assessed as parasite kill rate at trophozoite stage incubated for 72 hrs by bioluminescence relative rate of kill (BRRoK) assay; assay type: functional, organism-based; details: RBC
[10] = test system: Plasmodium falciparum; assay: Antiplasmodial activity against Plasmodium falciparum NF54 expressing transgenic luciferase assessed as parasite kill rate at trophozoite stage incubated for 6 hrs by bioluminescence relative rate of kill (BRRoK) assay; assay type: functional, organism-based; details: RBC
[11] = test system: Plasmodium falciparum; assay: Antiplasmodial activity against Plasmodium falciparum 3D7 infected in human RBC assessed as parasite growth inhibition incubated for 48 hrs by 3H-hypoxanthine incorporation assay; assay type: functional, organism-based; details: 3D7, Erythrocyte
[12] = test system: Plasmodium falciparum; assay: Inhibition of hemozoin formation in sorbitol-synchronized early ring stage plasmodium falciparum NF54 trophozoites assessed as increase in free heme level at 0.5 to 3 times EC50 incubated for 32 hrs by flow cytometry analysis; assay type: functional; details: DDE = dose-dependent effect
[13] = test system: Plasmodium falciparum; assay: Inhibition of hemozoin formation in sorbitol-synchronized early ring stage plasmodium falciparum NF54 trophozoites assessed as increase in free heme-Fe level at 0.5 to 3 times EC50 incubated for 32 hrs by flow cytometry analysis; assay type: functional; details: DDE = dose-dependent effect
[14] = test system: Plasmodium falciparum; assay: Inhibition of hemozoin formation in sorbitol-synchronized early ring stage plasmodium falciparum NF54 trophozoites assessed as decrease in free hemozoin level at 0.5 to 3 times EC50 incubated for 32 hrs by flow cytometry analysis; assay type: functional; details: DDE = dose-dependent effect
[15] = test system: Plasmodium falciparum; assay: Inhibition of hemozoin formation in sorbitol-synchronized early ring stage plasmodium falciparum NF54 trophozoites assessed as decrease in free hemozoin-Fe level at 0.5 to 3 times EC50 incubated for 32 hrs by flow cytometry analysis; assay type: functional; details: DDE = dose-dependent effect
[16] = Plasmodium falciparum, 3D7, Erythrocyte, 72 h

Row | Compound | EC50 [1, 16] [µM] | IC50 [7] [µM] | CC50 at 72 h [8] [µM] | Activity [9] | Activity [10] | also measured
1 | Cc1ccccc1N(C)C(=O)C(c1cncnc1)N(Cc1cccc(C(F)(F)F)c1)C1CC1 (racemic) | 0.4 |  |  |  |  | CC50 [2]: > 30 µM; EC50 ([3]; Plasmodium falciparum, Dd2, Erythrocyte, 72 h): 0.79 µM; CLH [4]: 531 µL/min/mg; solubility kinetic [5]: 11 µg/mL (≈ 24.2 µM); solubility kinetic [6]: > 45 µg/mL
2 | Cc1ccccc1-n1nnnc1C(c1cncnc1)N(Cc1cc(F)cc(C(F)(F)F)c1)C1CC1 (single isomer, unassigned; (-)) |  |  |  |  |  | EC50 ([1]; rbc): 0.42 µM; CC50 [2]: > 30 µM; EC50 ([3]; rbc): 2.6 µM
3 | O[C@@H](c1cc(C(F)(F)F)nc2c(C(F)(F)F)cccc12)[C@H]1CCCCN1 [(S,R)-MEFLOQUINE] |  | 60 |  |  |  | 
4 | CCN(CC)Cc1cc(Nc2ccnc3cc(Cl)ccc23)ccc1O [AMODIAQUINE] |  | 8.6 |  |  |  | 
5 | C[C@@H]1CC[C@H]2[C@@H](C)C(=O)O[C@@H]3O[C@@]4(C)CC[C@@H]1[C@]32OO4 [ARTEMISININ] | 0.013 |  | > 30 | Active | Active | EC50 [11]: 0.03 µM
6 | C[C@H]1[C@H](OC(=O)CCC(=O)O)O[C@@H]2O[C@@]3(C)CC[C@H]4[C@H](C)CC[C@@H]1[C@@]24OO3 [ARTESUNATE] |  | > 1000 |  |  |  | 
7 | O=C1C(O)=C([C@H]2CC[C@H](c3ccc(Cl)cc3)CC2)C(=O)c2ccccc21 [ATOVAQUONE] | 0.0013 |  | > 30 | Active | Active | EC50 [11]: 0.001 µM
8 | CCN(CC)CCCC(C)Nc1ccnc2cc(Cl)ccc12 (centres undefined) [CHLOROQUINE] | 0.014 | 19 | > 30 | Active | Active | EC50 [11]: 0.021 µM; inhibition [12]: Dde; inhibition [13]: Dde; inhibition [14]: Dde; inhibition [15]: Dde
9 | C[C@H]1c2cccc(O)c2C(=O)C2=C(O)[C@]3(O)C(=O)C(C(N)=O)=C(O)[C@@H](N(C)C)[C@@H]3[C@@H](O)[C@@H]21 [DOXYCYCLINE] |  | > 1000 |  |  |  | 
10 | Cc1cc(Nc2ccc(S(F)(F)(F)(F)F)cc2)n2nc(C(C)(F)F)nc2n1 [DSM-265] | 0.005 |  | > 30 | Active | Active | 
11 | COc1ccc2nc3cc(Cl)ccc3c(Nc3cc(CN4CCCC4)c(O)c(CN4CCCC4)c3)c2n1 [PYRONARIDINE] |  | 2.2 |  |  |  | 
12 | COc1ncnc(NS(=O)(=O)c2ccc(N)cc2)c1OC [SULFADOXINE] |  | > 1000 |  |  |  | 
